Measurements published in ChEMBL document CHEMBL1140405, “6-Acylamino-2-aminoquinolines as potent melanin-concentrating hormone 1 receptor antagonists. Identification, structure-activity relationship, and investigation of binding mode” (J Med Chem, 2005).
≈ marks a conversion by molar mass, not a printed value.

Experiments:
[1] = biological target: Melanin-concentrating hormone receptor 1 (Homo sapiens, UniProt Q99705); test: Displacement of 150p M [125I]MCH from human MCH1R expressed in CHO-K1 cells at 10 uM; assay type: cell-based
[2] = biological target: T1, 5-hydroxytryptamine receptor 2C (Homo sapiens, UniProt P28335); test: Inhibitory concentration against human 5-hydroxytryptamine 2C receptor expressed in CHO-K1 cells using [3H]mesulergine; assay type: cell-based
T1 sequence (P28335 whole entry): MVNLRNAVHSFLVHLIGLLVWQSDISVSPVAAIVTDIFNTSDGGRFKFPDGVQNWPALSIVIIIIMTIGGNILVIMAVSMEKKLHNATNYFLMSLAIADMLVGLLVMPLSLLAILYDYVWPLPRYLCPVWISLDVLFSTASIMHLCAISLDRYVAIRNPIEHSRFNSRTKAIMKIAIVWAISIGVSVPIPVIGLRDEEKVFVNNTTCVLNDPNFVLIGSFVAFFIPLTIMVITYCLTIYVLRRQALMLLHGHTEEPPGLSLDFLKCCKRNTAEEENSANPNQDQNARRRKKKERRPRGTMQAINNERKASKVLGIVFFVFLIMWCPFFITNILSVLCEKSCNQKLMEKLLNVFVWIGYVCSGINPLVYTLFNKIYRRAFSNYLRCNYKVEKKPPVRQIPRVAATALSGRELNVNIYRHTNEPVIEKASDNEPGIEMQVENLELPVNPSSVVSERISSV
Outline: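 SPA competition binding on purchased membranes from CHO-K1 cells expressing h5-HT2c (4 μg/well), with YSi-WGA beads (0.4 mg/well) and [3H]mesulergine tracer, across various test-compound concentrations. Buffer is 50 mM Tris pH 7.7, 50 mM MgCl2 and 0.1% pargyline. Nonspecific binding uses 1 μM cold mesulergine. IC50 is taken by nonlinear regression.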

[3] = biological target: Melanin-concentrating hormone receptor 2 (Homo sapiens, UniProt Q969V1); test: Displacement of 30 pM [125I]-MCH from human MCH2R expressed in CHO-K1 in whole-cell binding assay
[4] = Solubility was determined by addition of 10 mM DMSO solution of test compound to PBS (pH 7) until opalescence

Chain of Melanin-concentrating hormone receptor 2 (Q969V1 whole entry): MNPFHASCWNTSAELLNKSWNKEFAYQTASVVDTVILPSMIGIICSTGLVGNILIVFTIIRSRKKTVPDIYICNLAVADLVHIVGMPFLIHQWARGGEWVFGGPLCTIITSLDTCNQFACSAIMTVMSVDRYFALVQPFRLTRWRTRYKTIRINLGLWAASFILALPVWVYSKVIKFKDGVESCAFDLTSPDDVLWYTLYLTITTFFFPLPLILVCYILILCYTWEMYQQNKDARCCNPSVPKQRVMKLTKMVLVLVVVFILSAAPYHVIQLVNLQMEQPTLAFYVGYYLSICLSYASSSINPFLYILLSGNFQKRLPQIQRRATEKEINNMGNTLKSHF
Chain of Melanin-concentrating hormone receptor 1 (Q99705 whole entry): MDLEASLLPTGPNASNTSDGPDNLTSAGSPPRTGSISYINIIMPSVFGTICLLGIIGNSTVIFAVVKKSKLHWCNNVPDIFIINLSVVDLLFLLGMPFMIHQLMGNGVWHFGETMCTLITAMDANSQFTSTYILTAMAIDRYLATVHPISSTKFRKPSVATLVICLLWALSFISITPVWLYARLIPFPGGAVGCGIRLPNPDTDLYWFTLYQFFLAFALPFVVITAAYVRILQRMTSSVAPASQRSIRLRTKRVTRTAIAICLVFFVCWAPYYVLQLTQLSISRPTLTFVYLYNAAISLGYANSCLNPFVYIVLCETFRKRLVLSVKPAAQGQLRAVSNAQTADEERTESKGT

Row | inhibition [1] [%] | IC50 [2] [µM] | IC50 [3] [µM] | solubility kinetic ([4]; PBS) [µM] | solubility kinetic ([4]; buffer) [µM] | SMILES
1 | 41 |  |  |  |  | Cc1cc(N2CCN(c3ncccn3)CC2)nc2ccc(NC(=O)COc3ccc(Cl)cc3Cl)cc12
2 |  | 4 | 7.1 |  |  | Cc1cc(NCCCN(C)C)nc2ccc(NC(=O)COc3ccc(OC(F)(F)F)cc3)cc12
3 |  |  | > 10 |  |  | CC(=O)OCCN(C)c1cc(C)c2cc(NC(=O)COc3ccc(Cl)cc3Cl)ccc2n1
4 |  |  | 4.5 | 80 (≈ 36.9 µg/mL) |  | Cc1cc(N(C)CCN(C)C)nc2ccc(NC(=O)COc3ccc(Cl)cc3Cl)cc12
5 |  |  | 4.7 | 150 (≈ 71.2 µg/mL) |  | Cc1cc(N2CCC(N)CC2)nc2ccc(NC(=O)COc3ccc(OC(F)(F)F)cc3)cc12
6 |  | 1.1 | > 10 |  | 25 (≈ 11.4 µg/mL) | Cc1cc(N2CCNCC2)nc2ccc(NC(=O)/C=C/c3ccc(OC(F)(F)F)cc3)cc12
7 |  |  | 6.8 | 150 (≈ 70.9 µg/mL) |  | Cc1cc(N2CC3CC2CN3)nc2ccc(NC(=O)COc3ccc(OC(F)(F)F)cc3)cc12 (stereo not drawn)
8 |  | 1.6 |  |  |  | Cc1cc(N2CCCNCC2)nc2ccc(NC(=O)/C=C/c3ccc(OC(F)(F)F)cc3)cc12
9 |  | 5.7 | 8.4 |  |  | Cc1cc(NCCN(C)C)nc2ccc(NC(=O)/C=C/c3ccc(OC(F)(F)F)cc3)cc12
10 |  |  |  | 10 (≈ 4.46 µg/mL) |  | Cc1cc(N2CCOCC2)nc2ccc(NC(=O)COc3ccc(Cl)cc3Cl)cc12
11 |  | 4.7 | > 10 |  |  | CCN1CCCC1CNc1cc(C)c2cc(NC(=O)COc3ccc(OC(F)(F)F)cc3)ccc2n1 (stereo not drawn)
12 | 41 |  |  |  |  | CCN1CCN(c2cc(C)c3cc(NC(=O)/C=C/c4ccccc4OC(C)C)ccc3n2)CC1

Row | SMILES | inhibition [1] [%] | IC50 [2] [µM] | IC50 [3] [µM] | solubility kinetic ([4]; PBS) [µM] | solubility kinetic ([4]; buffer) [µM]
13 | Cc1cc(N2CCOCC2)nc2ccc(NC(=O)COc3ccc(OC(F)(F)F)cc3)cc12 |  | > 10 | > 10 | 25 (≈ 11.5 µg/mL) | 
